Test results taken from ChEMBL document CHEMBL5357072, “Structural Modification of Noscapine via Photoredox/Nickel Dual Catalysis for the Discovery of S-Phase Arresting Agents” (ACS Med Chem Lett, 2024).
Values belong to the molecule of their own block, whether it stands above or below them.

Tests used:
MOLM-13 [1] = experiment: Antiproliferative activity against human MOLM-13 cells assessed as inhibition of cell growth incubated for 48 hrs by CCK8 assay; assay type: functional, cell-based; details: MOLM-13, 48 h
Outline: (§1)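 CCK-8 growth-inhibition assay in the malignant haematological lines MOLM-13, NB4 and Jeko-1 and in normal PBMC. Cells were treated across a range of doses and IC50 taken as the half-maximal growth-inhibitory concentration. Data are mean ± SD of triplicate samples, and experiments were repeated at least three times.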

NB-4 [2] = experiment: Antiproliferative activity against human NB4 cells assessed as inhibition of cell growth incubated for 48 hrs by CCK8 assay; assay type: functional, cell-based; details: NB-4, 48 h; outline: as §1
JeKo-1 [3] = experiment: Antiproliferative activity against human JeKo-1 cells assessed as inhibition of cell growth incubated for 48 hrs by CCK8 assay; assay type: functional, cell-based; details: JeKo-1, 48 h; outline: as §1
NB-4 [4] = experiment: Antiproliferative activity against human NB4 cells assessed as cell growth inhibition at 10 uM incubated for 48 hrs by CCK8 assay relative to control; assay type: functional; details: read-out: GI
Outline: (§2)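 Single-concentration screen of six cancer cell lines. Cells were exposed to 10 μM compound and growth was measured by CCK-8 assay. Results are reported as inhibition rate at 10 μM.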

MOLM-13 [5] = experiment: Antiproliferative activity against human MOLM-13 cells assessed as cell growth inhibition at 10 uM incubated for 48 hrs by CCK8 assay relative to control; assay type: functional; details: read-out: GI; outline: as §2
JeKo-1 [6] = experiment: Antiproliferative activity against human JeKo-1 cells assessed as cell growth inhibition at 10 uM incubated for 48 hrs by CCK8 assay relative to control; assay type: functional; details: read-out: GI; outline: as §2
A549 = experiment: Antiproliferative activity against human A549 cells assessed as cell growth inhibition at 10 uM incubated for 48 hrs by CCK8 assay relative to control; assay type: functional; details: read-out: GI; outline: as §2
HeLa = experiment: Antiproliferative activity against human HeLa cells assessed as cell growth inhibition at 10 uM incubated for 48 hrs by CCK8 assay relative to control; assay type: functional; details: read-out: GI; outline: as §2
U-251 = experiment: Antiproliferative activity against human U-251 cells assessed as cell growth inhibition at 10 uM incubated for 48 hrs by CCK8 assay relative to control; assay type: functional; details: read-out: GI; outline: as §2
MOLM-13 [7] = experiment: Cell cycle arrest in human MOLM-13 cells assessed as accumulation of G0/G1 phase cells at 10 uM incubated for 24 hrs by RNase A/PI staining based flow cytometry analysis (reference value: 38.14%); assay type: functional
MOLM-13 [8] = experiment: Cell cycle arrest in human MOLM-13 cells assessed as accumulation of G2/M phase cells at 10 uM incubated for 24 hrs by RNase A/PI staining based flow cytometry analysis (reference value: 11.74%); assay type: functional
MOLM-13 [9] = experiment: Cell cycle arrest in human MOLM-13 cells assessed as accumulation of S phase cells at 10 uM incubated for 24 hrs by RNase A/PI staining based flow cytometry analysis (reference value: 50.12%); assay type: functional
MOLM-13 [10] = experiment: Induction of apoptosis in human MOLM-13 cells assessed as viable cells at 10 uM incubated for 48 hrs by Annexin V-FITC/PI staining based flow cytometric analysis (reference value: 92.24%); assay type: functional; details: read-out: Activity
MOLM-13 [11] = experiment: Induction of apoptosis in human MOLM-13 cells assessed as early apoptotic cells at 10 uM incubated for 48 hrs by Annexin V-FITC/PI staining based flow cytometric analysis (reference value: 4.10%); assay type: functional
MOLM-13 [12] = experiment: Induction of apoptosis in human MOLM-13 cells assessed as late apoptotic cells at 10 uM incubated for 48 hrs by Annexin V-FITC/PI staining based flow cytometric analysis (reference value: 3.17%); assay type: functional
MOLM-13 [13] = experiment: Induction of apoptosis in human MOLM-13 cells assessed as necrotic cells at 10 uM incubated for 48 hrs by Annexin V-FITC/PI staining based flow cytometric analysis (reference value: 0.48%); assay type: functional
PBMC = experiment: Cytotoxicity against human PBMC assessed as reduction in cell viability incubated for 48 hrs by CCK8 assay; assay type: toxicity, cell-based; outline: as §1
MOLM-13 [14] = experiment: Cell cycle arrest in human MOLM-13 cells assessed as accumulation of G0/G1 phase cells at 2.5 uM incubated for 24 hrs by RNase A/PI staining based flow cytometry analysis (reference value: 38.14%); assay type: functional
MOLM-13 [15] = experiment: Cell cycle arrest in human MOLM-13 cells assessed as accumulation of G2/M phase cells at 2.5 uM incubated for 24 hrs by RNase A/PI staining based flow cytometry analysis (reference value: 11.74%); assay type: functional
MOLM-13 [16] = experiment: Cell cycle arrest in human MOLM-13 cells assessed as accumulation of S phase cells at 2.5 uM incubated for 24 hrs by RNase A/PI staining based flow cytometry analysis (reference value: 50.12%); assay type: functional
MOLM-13 [17] = experiment: Cell cycle arrest in human MOLM-13 cells assessed as accumulation of G0/G1 phase cells at 5 uM incubated for 24 hrs by RNase A/PI staining based flow cytometry analysis (reference value: 38.14%); assay type: functional
MOLM-13 [18] = experiment: Cell cycle arrest in human MOLM-13 cells assessed as accumulation of G2/M phase cells at 5 uM incubated for 24 hrs by RNase A/PI staining based flow cytometry analysis (reference value: 11.74%); assay type: functional
MOLM-13 [19] = experiment: Cell cycle arrest in human MOLM-13 cells assessed as accumulation of S phase cells at 5 uM incubated for 24 hrs by RNase A/PI staining based flow cytometry analysis (reference value: 50.12%); assay type: functional
MOLM-13 [20] = experiment: Induction of apoptosis in human MOLM-13 cells assessed as viable cells at 2.5 uM incubated for 48 hrs by Annexin V-FITC/PI staining based flow cytometric analysis (reference value: 92.24%); assay type: functional; details: read-out: Activity
MOLM-13 [21] = experiment: Induction of apoptosis in human MOLM-13 cells assessed as early apoptotic cells at 2.5 uM incubated for 48 hrs by Annexin V-FITC/PI staining based flow cytometric analysis (reference value: 4.10%); assay type: functional
MOLM-13 [22] = experiment: Induction of apoptosis in human MOLM-13 cells assessed as late apoptotic cells at 2.5 uM incubated for 48 hrs by Annexin V-FITC/PI staining based flow cytometric analysis (reference value: 3.17%); assay type: functional
MOLM-13 [23] = experiment: Induction of apoptosis in human MOLM-13 cells assessed as necrotic cells at 2.5 uM incubated for 48 hrs by Annexin V-FITC/PI staining based flow cytometric analysis (reference value: 0.48%); assay type: functional
MOLM-13 [24] = experiment: Induction of apoptosis in human MOLM-13 cells assessed as viable cells at 5 uM incubated for 48 hrs by Annexin V-FITC/PI staining based flow cytometric analysis (reference value: 92.24%); assay type: functional; details: read-out: Activity
MOLM-13 [25] = experiment: Induction of apoptosis in human MOLM-13 cells assessed as early apoptotic cells at 5 uM incubated for 48 hrs by Annexin V-FITC/PI staining based flow cytometric analysis (reference value: 4.10%); assay type: functional
MOLM-13 [26] = experiment: Induction of apoptosis in human MOLM-13 cells assessed as late apoptotic cells at 5 uM incubated for 48 hrs by Annexin V-FITC/PI staining based flow cytometric analysis (reference value: 3.17%); assay type: functional
MOLM-13 [27] = experiment: Induction of apoptosis in human MOLM-13 cells assessed as necrotic cells at 5 uM incubated for 48 hrs by Annexin V-FITC/PI staining based flow cytometric analysis (reference value: 0.48%); assay type: functional

SMILES: COc1ccc2c(c1OC)C(=O)O[C@@H]2[C@H]1c2c(c(CC3CN(C)C3)c3c(c2OC)OCO3)CCN1C
IC50 (MOLM-13 [1]): > 20 µM
IC50 (NB-4 [2]): > 20 µM
IC50 (JeKo-1 [3]): > 20 µM

SMILES: COc1ccc2c(c1OC)C(=O)O[C@@H]2[C@H]1c2c(c(CC3CN(C(C)=O)C3)c3c(c2OC)OCO3)CCN1C
IC50 (MOLM-13 [1]): > 20 µM
IC50 (NB-4 [2]): > 20 µM
IC50 (JeKo-1 [3]): > 20 µM

SMILES: COc1ccc2c(c1OC)C(=O)O[C@@H]2[C@H]1c2c(c(CC3CN(C(=O)OCc4ccccc4)C3)c3c(c2OC)OCO3)CCN1C(=O)OC(C)(C)C
IC50 (MOLM-13 [1]): 3.12 µM
IC50 (NB-4 [2]): 5.25 µM
IC50 (JeKo-1 [3]): 3.39 µM
inhibition of growth at 10 µM (NB-4 [4]): 60.5%
inhibition of growth at 10 µM (MOLM-13 [5]): 79.8%
inhibition of growth at 10 µM (JeKo-1 [6]): 74.3%
inhibition of growth at 10 µM (A549): 57%
inhibition of growth at 10 µM (HeLa): 62.7%
inhibition of growth at 10 µM (U-251): 37.1%
Activity (PBMC): Non-Toxic
Activity (MOLM-13 [14]): 36.94%
Activity (MOLM-13 [15]): 16.36%
Activity (MOLM-13 [16]): 46.7%
Activity (MOLM-13 [17]): 16.37%
Activity (MOLM-13 [18]): 9.96%
Activity (MOLM-13 [19]): 73.67%
Activity (MOLM-13 [7]): 12.45%
Activity (MOLM-13 [8]): 5.11%
Activity (MOLM-13 [9]): 82.44%
viability at 2.5 µM (MOLM-13 [20]): 90.1%
Activity (MOLM-13 [21]): 5.01%
Activity (MOLM-13 [22]): 4.35%
Activity (MOLM-13 [23]): 0.52%
viability at 5 µM (MOLM-13 [24]): 62%
Activity (MOLM-13 [25]): 16.95%
Activity (MOLM-13 [26]): 18.62%
Activity (MOLM-13 [27]): 2.41%
viability at 10 µM (MOLM-13 [10]): 53.5%
Activity (MOLM-13 [11]): 19.67%
Activity (MOLM-13 [12]): 23.68%
Activity (MOLM-13 [13]): 3.2%

SMILES: CCC(C)Cc1c2c(c(OC)c3c1OCO3)[C@H]([C@H]1OC(=O)c3c1ccc(OC)c3OC)N(C(=O)OC(C)(C)C)CC2 (stereo partly drawn)
inhibition of growth at 10 µM (NB-4 [4]): 9.33%
inhibition of growth at 10 µM (MOLM-13 [5]): 51.2%
inhibition of growth at 10 µM (JeKo-1 [6]): 24%
inhibition of growth at 10 µM (A549): < 5%
inhibition of growth at 10 µM (HeLa): 6.92%
inhibition of growth at 10 µM (U-251): < 5%

SMILES: COc1ccc2c(c1OC)C(=O)O[C@@H]2[C@H]1c2c(c(CC3CN(C(=O)OCc4ccccc4)C3)c3c(c2OC)OCO3)CCN1C
IC50 (MOLM-13 [1]): 4.37 µM
IC50 (NB-4 [2]): 10.7 µM
IC50 (JeKo-1 [3]): 5.11 µM

Further lines, with some results ahead:

IC50 (MOLM-13 [1]): 15.3 µM
SMILES: COc1ccc2c(c1OC)C(=O)O[C@@H]2[C@H]1c2c(c(Br)c3c(c2OC)OCO3)CCN1C
IC50 (NB-4 [2]): 16.3 µM
IC50 (JeKo-1 [3]): 11.5 µM
inhibition of growth at 10 µM (NB-4 [4]): 38.3%
inhibition of growth at 10 µM (MOLM-13 [5]): 41.9%
inhibition of growth at 10 µM (JeKo-1 [6]): 48.9%
inhibition of growth at 10 µM (A549): 15.9%
inhibition of growth at 10 µM (HeLa): 28.1%
inhibition of growth at 10 µM (U-251): < 5%
Activity (MOLM-13 [7]): 32.96%
Activity (MOLM-13 [8]): 36.44%
Activity (MOLM-13 [9]): 30.6%
viability at 10 µM (MOLM-13 [10]): 78.1%
Activity (MOLM-13 [11]): 10.63%
Activity (MOLM-13 [12]): 10.56%
Activity (MOLM-13 [13]): 0.69%

IC50 (MOLM-13 [1]): 6.47 µM
SMILES: CCNC(=O)N1CCc2c(CC3CN(C(=O)OCc4ccccc4)C3)c3c(c(OC)c2[C@@H]1[C@H]1OC(=O)c2c1ccc(OC)c2OC)OCO3
IC50 (NB-4 [2]): 10.4 µM
IC50 (JeKo-1 [3]): 6.97 µM

IC50 (MOLM-13 [1]): 7.78 µM
SMILES: COc1ccc2c(c1OC)C(=O)O[C@@H]2[C@@H]1NCCc2c(CC3CN(C(=O)OCc4ccccc4)C3)c3c(c(OC)c21)OCO3
IC50 (NB-4 [2]): 13.2 µM
IC50 (JeKo-1 [3]): 7.57 µM
